The source made the active and inactive calls. The calls are words filed in the database; no cut-off is given here.
Tests used:
[1] = tested on: HeLa; experiment: Antiproliferative activity against human HeLa cells after 48 hrs by MTT assay; type: functional
In short: (§1)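 Cells were seeded at 2 × 10^4 cells/mL, allowed to adhere 24 h, then exposed 48 h to a concentration series, with DMSO as control. MTT was added for 2 h at 37 °C, formazan dissolved in DMSO and OD read at 490 nm. GI50 is the concentration giving 50% viability loss versus DMSO; 8 replicates, at least two independent experiments, ± SD.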

[2] = tested on: MCF7; experiment: Antiproliferative activity against human MCF7 cells after 48 hrs by MTT assay; type: functional; conditions: MCF7, 48 h; in short: as §1
[3] = tested on: Jurkat; experiment: Induction of apoptosis in human Jurkat cells assessed as cleavage of caspase 3 substrate DEVD-p-nitroanaline 2 hrs by spectrophotometric analysis; type: functional, cell-based
In short: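 Jurkat cells (RPMI-1640, 10% FBS) were treated at 0.1, 0.5 and 1 μM alongside DMSO control. Lysates from 1 × 10^6 cells were normalized by BCA protein assay, then incubated with DEVD-pNA substrate for 2 h at 37 °C. Read at 405 nm and expressed relative to DMSO set as one. Quadruplicates, repeated at least twice.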

[4] = organism: Bos taurus; experiment: Inhibition of purified bovine tubulin polymerization assessed as microtubule destabilization at 25 uM after 20 mins by fluorescence spectrophotometric analysis
In short: (§2)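 Purified bovine tubulin was incubated at 37 °C in buffer with 10% glycerol and 1 mM GTP, each agent in a separate run, against a 0.05% DMSO control. Polymerization was followed by fluorescence spectrophotometry for 20 min, reading every 15 s.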

[5] = tested on: HeLa; experiment: Antimitotic activity in human HeLa cells assessed as visible deffect in microtubule organization at 5 nM after 3 hrs by inverted microscopic analysis; type: functional, cell-based
In short: (§3)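 HeLa cells in DMEM with 10% fetal calf serum, pyruvate, bicarbonate and PSF were treated 3 h with compound solubilized in DMSO and prediluted in medium, or with 0.1% DMSO carrier. Cells were fixed in methanol at −20°C and blocked 1 h in PBS-5% BSA. They were stained overnight at 4°C for tubulin, Hec1 and Hoechst 33342, then imaged by epifluorescence with structured illumination.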

[6] = organism: Bos taurus; experiment: Inhibition of purified bovine tubulin polymerization assessed as microtubule destabilization at 3 uM after 20 mins by fluorescence spectrophotometric analysis relative to control; in short: as §2
[7] = tested on: Jurkat; experiment: Induction of apoptosis in human Jurkat cells at 5 to 8 nM after 48 hrs by annexinV-propidium iodide staining based FITC analysis; type: functional, cell-based
In short: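 Jurkat cells plated at 2 × 10^5 cells/mL were exposed for 48 h across a concentration range. They were pelleted, resuspended in HHB containing CaCl2, propidium iodide and Annexin-V-FITC, and labelled 20 min at 37 °C. Annexin-V-positive cells were scored by flow cytometry as % apoptotic. Triplicates, repeated at least twice, ± SD.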

[8] = tested on: HeLa; experiment: Antimitotic activity in human HeLa cells assessed as disruption of interphase microtubule organization at 5 nM after 3 hrs by inverted microscopic analysis; type: functional, cell-based
In short: (§4)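 HeLa cells in DMEM with 10% fetal calf serum, pyruvate, bicarbonate and PSF were exposed for 3 h to compound diluted from DMSO stock into medium, carrier 0.1% DMSO. Cells were fixed in methanol at −20 °C, blocked 1 h in PBS with 5% BSA, then stained overnight at 4 °C with anti-tubulin, anti-Hec1 and Hoechst 33342. Imaged by epifluorescence microscopy with structured illumination.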

[9] = tested on: HeLa; experiment: Antimitotic activity in human HeLa cells assessed as disruption of mitotic microtubule organization at 5 nM after 3 hrs by inverted microscopic analysis; type: functional, cell-based; in short: as §4
[10] = tested on: HeLa; experiment: Antimitotic activity in human HeLa cells assessed as nucleated microtubule at 10 uM after 3 hrs by inverted microscopic analysis; type: functional, cell-based; in short: as §4
[11] = tested on: HeLa; experiment: Antimitotic activity in human HeLa cells assessed as visible deffect in mitotic spindle formation at 10 uM after 3 hrs by inverted microscopic analysis; type: functional, cell-based; in short: as §3
[12] = tested on: HeLa; experiment: Antimitotic activity in human HeLa cells assessed as disruption of interphase microtubule organization at 10 uM after 3 hrs by inverted microscopic analysis; type: functional, cell-based; in short: as §3

SMILES | GI50 [1] [nM] | GI50 [2] [nM] | also measured
CSc1nc(N)c2c(n1)NC1=C(C(=O)OC1)C2c1cc(Br)cc(Br)c1 (racemic) | 561 | 1020 | 
Cc1n[nH]c2c1C(c1cc(Br)cc(Br)c1)C1=C(COC1=O)N2 (racemic) | 75 | 75 | 
COc1cc(C2C3=C(COC3=O)Nc3cc4c(cc32)CCCC4)cc(OC)c1OC (racemic) | 18 | 19 | 
COc1cc(Br)cc(C2C3=C(COC3=O)Nc3c2ccc2ccccc32)c1O (racemic) | 3 | 3 | 
O=C1OCC2=C1C(c1cncc(Br)c1)c1ccc3ccccc3c1N2 (racemic) | 7 | 13 | 
O=C1OCC2=C1C(c1cc(Br)cc(Br)c1)c1cn[nH]c1N2 (racemic) | 25 | 25 | Activity [3]: Active; inhibition [4]: Active
COc1cc(C2C3=C(COC3=O)Nc3c2ccc2ccc(O)cc32)cc(Br)c1OC (racemic) | 2 | 3 | 
O=C1OCC2=C1[C@H](c1cc(Br)cc(Br)c1)c1ccc3ccccc3c1N2 | 9 | 9 | 
Cc1n[nH]c2c1C(c1cncc(Br)c1)C1=C(COC1=O)N2 (racemic) | 3000 | 800 | 
COc1cc(C2C3=C(COC3=O)Nc3[nH]nc(C)c32)cc(Br)c1OC (racemic) | 750 | 1000 | 
O=C1OCC2=C1C(c1cc(Br)ccc1O)c1ccc3ccc(O)cc3c1N2 (racemic) | 3 | 3 | 
O=C1OCC2=C1C(c1cc(Br)cc(Br)c1)c1ccc3[nH]ccc3c1N2 (racemic) | 114 | 21 | 
COc1cc(C2C3=C(COC3=O)Nc3nc(SC)nc(N)c32)cc(OC)c1OC (racemic) | 125 | 170 | 
COc1cc(C2C3=C(COC3=O)Nc3[nH]ncc32)cc(Br)c1OC (racemic) | 750 | 250 | 
COc1cc(C2C3=C(COC3=O)Nc3[nH][nH]c(=O)c32)cc(OC)c1OC (racemic) | > 10000 | > 10000 | 
O=C1OCC2=C1C(c1cc(Br)ccc1O)c1cn[nH]c1N2 (racemic) | 50 | 25 | 
COc1cc(C2C3=C(COC3=O)Nc3c2ccc2[nH]ccc32)cc(OC)c1OC (racemic) | 19 | 22 | 
O=C1OCC2=C1C(c1cc(Br)cc(Br)c1)c1c(ccc3ccccc13)N2 (racemic) | 420 | 201 | 
O=C1OCC2=C1C(c1cc(Br)cc(Br)c1)c1cc3c(cc1N2)CCCC3 (racemic) | 100 | 70 | 
O=C1OCC2=C1C(c1cc(Br)cs1)c1ccc3ccc(O)cc3c1N2 (racemic) | 3 | 3 | 
O=C1OCC2=C1[C@@H](c1cc(Br)cc(Br)c1)c1ccc3ccccc3c1N2 | 19000 | 14000 | 
COc1cc(C2C3=C(COC3=O)Nc3c2ccc2ccccc32)cc(OC)c1OC (racemic) | 3 | 3 | 
COc1cc(Br)cc(C2C3=C(COC3=O)Nc3[nH]ncc32)c1O (racemic) | 25 | 30 | 
O=C1OCC2=C1C(c1cc(Br)cc(Br)c1)c1c([nH][nH]c1=O)N2 (racemic) | > 10000 | > 10000 | 
COc1cccc(C2C3=C(COC3=O)Nc3[nH]ncc32)c1O (racemic) | 2000 | 500 | 
COc1cc(C2C3=C(COC3=O)Nc3c2ccc2c(O)cccc32)cc(OC)c1OC (racemic) | 3 | 3 | 

SMILES | GI50 [1] [nM] | GI50 [2] [nM] | also measured
COc1cc(C2C3=C(COC3=O)Nc3[nH]ncc32)cc(OC)c1OC (racemic) | 3000 | 250 | 
O=C1OCC2=C1C(c1cccc(Br)c1)c1cn[nH]c1N2 (racemic) | 75 | 100 | 
Cc1n[nH]c2c1C(c1cc(Br)ccc1O)C1=C(COC1=O)N2 (racemic) | 300 | 250 | 
Cc1n[nH]c2c1C(c1cccc(Br)c1)C1=C(COC1=O)N2 (racemic) | 3000 | 4000 | 
O=C1OCC2=C1C(c1cc(Br)cc(Br)c1O)c1ccc3ccc(O)cc3c1N2 (racemic) | 7 | 3 | 
COc1cc2c(c(OC)c1OC)-c1ccc(OC)c(=O)cc1[C@@H](NC(C)=O)CC2 |  |  | Activity [5]: inactive
O=C1OCC2=C1C(c1cc(Br)cc(Br)c1)c1ccc3c(O)cccc3c1N2 (racemic) | 21 | 23 | 
O=C1OCC2=C1C(c1cc(Br)cc(Br)c1O)c1ccc3ccccc3c1N2 (racemic) | 18 | 21 | 
COc1cc(C2C3=C(COC3=O)Nc3ccc4ccccc4c32)cc(OC)c1OC (racemic) | 540 | 121 | 
CC(=O)O[C@H]1C(=O)[C@@]2(C)[C@H]([C@H](OC(=O)c3ccccc3)[C@]3(O)C[C@H](OC(=O)[C@H](O)[C@@H](NC(=O)c4ccccc4)c4ccccc4)C(C)=C1C3(C)C)[C@]1(OC(C)=O)CO[C@@H]1C[C@@H]2O |  |  | inhibition [6]: inactive
COc1cc(C2C3=C(COC3=O)Nc3c2ccc2ccc(O)cc32)cc(OC)c1OC (racemic) | 2 | 3 | 
O=C1OCC2=C1C(c1cc(Br)cc(Br)c1)c1ccc3ccccc3c1N2 (racemic) | 16 | 14 | 
COc1cc(C2C3=C(COC3=O)Nc3c2ccc2ccccc32)cc(Br)c1OC (racemic) | 3 | 3 | 
Nc1cc2c(c3ccccc13)NC1=C(C(=O)OC1)C2c1cc(Br)cc(Br)c1 (racemic) | 21 | 16 | 
O=C1OCC2=C1C(c1cc(Br)cc(Br)c1)c1ccc3ccc(O)cc3c1N2 (racemic) | 6 | 3 | 
COc1cc(Br)cc(C2C3=C(COC3=O)Nc3c2ccc2ccc(O)cc32)c1O (racemic) | 6 | 3 | 
COc1cc(C2C3=C(COC3=O)Nc3[nH]nc(C)c32)cc(OC)c1OC (racemic) | 5000 | 5000 | 
O=C1OCC2=C1C(c1cc(Br)cc(Br)c1O)c1cn[nH]c1N2 (racemic) | 20 | 10 | Activity [7]: Active; Activity [3]: Active; inhibition [4]: Active; Activity [8]: Active; Activity [9]: Active; Activity [10]: Active
O=C1OCC2=C1C(c1cc(Br)cs1)c1cn[nH]c1N2 (racemic) | 1150 | 740 | 
O=C1OCC2=C1C(c1cc(Br)cs1)c1ccc3ccccc3c1N2 (racemic) | 3 | 3 | 
O=C1OCC2=C1C(c1cc(Br)ccc1O)c1ccc3ccccc3c1N2 (racemic) | 3 | 3 | 
O=C1OCC2=C1C(c1cncc(Br)c1)c1cn[nH]c1N2 (racemic) | 75 | 15 | 
O=C1OCC2=C1C(c1cncc(Br)c1)c1ccc3ccc(O)cc3c1N2 (racemic) | 3 | 3 | 
COc1cc(Br)cc(C2C3=C(COC3=O)Nc3[nH]nc(C)c32)c1O (racemic) | 35 | 100 | 
COc1cc([C@@H]2c3cc4c(cc3[C@H](O)[C@H]3COC(=O)[C@H]23)OCO4)cc(OC)c1OC [PODOFILOX] | 20 | 10 | Activity [3]: Active; inhibition [4]: Active; Activity [11]: Active; Activity [12]: inactive
